The values that follow come from article PMC4251658 (Biochemistry, 2012).

Series [1] addresses T1, PCP hydroxylase (Sphingobium chlorophenolicum, UniProt P42535).
T1 sequence (P42535 1-538): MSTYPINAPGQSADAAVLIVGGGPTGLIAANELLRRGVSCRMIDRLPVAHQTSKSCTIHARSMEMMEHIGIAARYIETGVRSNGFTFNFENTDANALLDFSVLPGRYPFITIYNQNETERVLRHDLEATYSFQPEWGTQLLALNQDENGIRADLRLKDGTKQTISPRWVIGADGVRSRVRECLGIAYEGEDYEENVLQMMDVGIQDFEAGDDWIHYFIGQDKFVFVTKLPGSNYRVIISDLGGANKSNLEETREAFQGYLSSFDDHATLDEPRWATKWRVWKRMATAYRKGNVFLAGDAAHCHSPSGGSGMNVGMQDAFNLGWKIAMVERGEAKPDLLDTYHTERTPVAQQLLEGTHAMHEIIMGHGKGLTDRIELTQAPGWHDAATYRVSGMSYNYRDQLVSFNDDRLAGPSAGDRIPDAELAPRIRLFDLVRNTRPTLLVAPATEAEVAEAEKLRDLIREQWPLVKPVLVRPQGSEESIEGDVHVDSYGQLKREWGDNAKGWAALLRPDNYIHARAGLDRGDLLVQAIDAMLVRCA
Format: biochemical. The note with it: 100 μM substrate, 160 μM NADPH.

The target in series [2] is T1, PCP hydroxylase. Put plainly: Hydrogen peroxide assay. Format: biochemical. The conditions noted are these: 100 μM substrate, 160 μM NADPH. An outline of the steps: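 Reaction samples or H2O2 standards were added to freshly prepared reagent (250 μM Fe(II) ammonium sulfate, 25 mM H2SO4, 100 μM xylenol orange, 100 mM sorbitol) and incubated 30–45 min at room temperature. A560 was read against a prior standard curve. Reactions contained substrate or effector (100 μM) and NADPH (160 μM), run in triplicate; average rates came from at least three separate experiments.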

For series [3], the target named is T1, PCP hydroxylase. Put plainly: HPLC analysis of the products formed by PCP hydroxylase. The class given is biochemical. The conditions noted are these: for TCHQ, reaction components after 1 min incubation at room temperature / TCP, reaction components after 1 min incubation at room temperature / THTH, reaction components after 1 min incubation at room temperature / PCP, reaction components after 1 min incubation at room temperature: reactant 100 μM, PCP hydroxylase 10 μM, NADPH 300 μM. In outline: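 His6-tagged enzyme expressed in E. coli M15(pReP4). Substrate (100 μM) in 50 mM potassium phosphate pH 7.5 with 25 μM ascorbate, plus 6 mM β-ME where included to trap TCBQ as THTH. Enzyme (10 μM) and NADPH (300 μM) added as indicated, 1 min at room temperature. Quenched into ethyl acetate with p-nitrophenol internal standard, dried, redissolved in TFA/acetonitrile; HPLC detection at 295, 310 and 350 nm.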

In series [4] the target is T1, PCP hydroxylase. Kind of series: Determination of dissociation constants by absorbance spectroscopy. The class given is binding. The conditions noted are these: titration at constant enzyme concentration.
In series [5] the target is T1, PCP hydroxylase. Kind of series: Spectroscopic assays of enzyme activity, steady-state kinetic parameters. The class given is biochemical. The conditions noted are these: 160 μM NADPH; for kcat for hydroxylation reaction: in the presence of 6 mM β-ME, ambient O2 (apparent).
Series [6] concerns PCP hydroxylase. The conditions noted are these: cited from earlier work.
For series [7] the following is noted: phenolic proton, in solution; cited from earlier work.
Series [8] concerns the molecule itself. Kind of series: SEC. On the technique in general: In gel filtration, larger molecules generally elute earlier.
Where [9] appears, read: in the presence of 5 mM ascorbate.

Where “and” joins values, the source holds several entries; their conditions need not be identical. Equal entries are not always repeated. Where two headings read alike, the source gives them in different places. Marks after values point to notes of the source that are not given here. Some results are limits rather than exact numbers.

On to `Oc1ccc(Cl)c(Cl)c1` [3,4-DCP], for which, in series [1], the NADPH disappearance stood at 0.0045 ± 0.0010 s⁻¹, the Product appearance entry is given as “none” and the “extent of uncoupling (in words)” value is recorded as “complete uncoupling”.

For the molecule `Oc1cc(Cl)cc(Cl)c1` [3,5-DCP, 3,5-dichlorophenol], in series [1], the NADPH disappearance came out at 0.0079 ± 0.0016 s⁻¹, the Product appearance entry is recorded as “none” and the “extent of uncoupling (in words)” value was “complete uncoupling”. This molecule also gave an H2O2 appearance in series [2] of 0.0029 ± 0.0006 s⁻¹.

Consider `Oc1c(Cl)cc(Cl)cc1Cl` [2,4,6-triCP, 2,4,6-trichlorophenol], for which, in series [1] (setting [9]), the NADPH /product is listed as 1.5^b, the NADPH disappearance is listed as 0.0048 ± 0.003^b s^−1 and the Product appearance is reported as 0.0033 ± 0.0002^b s^−1. This molecule had an H2O2 appearance in series [2] of 0.0012 ± 0.0002 s⁻¹.

On to `Oc1cc(Cl)c(Cl)c(Cl)c1` [3,4,5-triCP, 3,4,5-trichlorophenol], for which, in series [1], the NADPH disappearance came out at 0.012 ± 0.001 s⁻¹, the Product appearance result is listed as “none” and the “extent of uncoupling (in words)” value is “complete uncoupling”.

`Oc1c(Cl)c(Cl)cc(Cl)c1Cl` [TCP, 2,3,5,6-tetrachlorophenol]: in series [3] (no β-ME, 25 μM ascorbate), the “TCHQ, reaction components after 1 min incubation at room temperature” value (“TCHQ, reaction components” below) turned out to be 78 ± 11 and the “TCP, reaction components after 1 min incubation at room temperature” value is listed as 10 ± 1. In addition, in series [3] (β-ME 6, 25 μM ascorbate), the “TCHQ, reaction components” value stood at 75 ± 8; the “TCP, reaction components after 1 min incubation at room temperature” value is on record as 10 ± 1; the “THTH, reaction components after 1 min incubation at room temperature” value (shortened to “THTH, reaction components”) is 9 ± 1. Also, in series [4], the “Dissociation constants (in words)” value is “low micromolar range”. In addition, in series [5], the “Hill coefficient nH” value was determined as 2. In series [1], this molecule yielded an NADPH /product of 1.5, an NADPH disappearance of 0.111 ± 0.018 s⁻¹ and a Product appearance of 0.076 ± 0.008 s⁻¹. Besides, the H2O2 appearance in series [2] came to 0.0132 ± 0.008 s⁻¹.

Take `Oc1c(Cl)c(Cl)c(O)c(Cl)c1Cl` [TCHQ, tetrachlorohydroquinone]: the “conversion to THTH” value in series [3] (incubation with the enzyme in the presence of NADPH and β-ME for one minute) was 23%. In series [3] (β-ME 6, 25 μM ascorbate), the “TCHQ, reaction components” value amounted to 77 ± 2 and the “THTH, reaction components” value was 23 ± 2. Also, in series [4], the “Dissociation constants (in words)” value was “low micromolar range”. Also, the “concentration above which substrate inhibition is seen” value in series [5] (6 mM β-ME) is above 40 µM. In addition, in series [5], the “kcat for hydroxylation reaction” value is > 0.015^a,b s^−1. Besides, in series [1] (in the presence of 6 mM β-ME), the NADPH /product was 6.3^c, the NADPH disappearance was 0.030 ± 0.003^c s^−1 and the Product appearance is recorded as 0.0048 ± 0.0004^c s^−1. In addition, in series [2], the H2O2 appearance worked out at 0.035 ± 0.005 s⁻¹.

On to `Oc1c(Cl)cccc1Cl` [2,6-DCP, 2,6-dichlorophenol], for which, in series [1], the NADPH /product was 0.9, the NADPH disappearance was 0.051 ± 0.004 s⁻¹, the Product appearance came to 0.060 ± 0.002 s⁻¹ and the “extent of uncoupling (in words)” value was “no uncoupling”. The molecule also displayed an H2O2 appearance in series [2] of 0.0011 ± 0.0002 s⁻¹.

A word on the pKa: it is the pH at which an ionisable group is half protonated. Turning to `Oc1c(Cl)c(Cl)c(Cl)c(Cl)c1Cl` [PCP, pentachlorophenol], in series [3] (no β-ME, 25 μM ascorbate), the “PCP, reaction components after 1 min incubation at room temperature” value was determined as 75 ± 1 and the “TCHQ, reaction components” value amounted to 18 ± 1. For the same molecule, in series [3] (β-ME 6, 25 μM ascorbate), the “PCP, reaction components after 1 min incubation at room temperature” value worked out at 70 ± 2 and the “THTH, reaction components” value is 28 ± 2. The “kcat for hydroxylation reaction” value in series [5] is 0.024 s^−1 and 0.024 ± 0.002^a,b s^−1. In addition, in series [1] (setting [9]), the NADPH /product is recorded as 1.3^b, the NADPH disappearance was 0.025 ± 0.001^b s^−1 and the Product appearance is listed as 0.020 ± 0.003^b s^−1. The molecule also had an H2O2 appearance in series [2] of 0.0070 ± 0.0009 s⁻¹. Besides, in series [6], the “NADPH consumed for each PCP consumed” value is on record as 2 equivalents and the “O2 consumed for each PCP consumed” value is 1.4 equivalents. Also, the pKa in series [7] is given as 4.5.

B1: His6-tagged PCP hydroxylase (pentachlorophenol hydroxylase, PcpB) (enzyme, Sphingobium chlorophenolicum, UniProt P42535 1-538, looked up)
chain: MSTYPINAPGQSADAAVLIVGGGPTGLIAANELLRRGVSCRMIDRLPVAHQTSKSCTIHARSMEMMEHIGIAARYIETGVRSNGFTFNFENTDANALLDFSVLPGRYPFITIYNQNETERVLRHDLEATYSFQPEWGTQLLALNQDENGIRADLRLKDGTKQTISPRWVIGADGVRSRVRECLGIAYEGEDYEENVLQMMDVGIQDFEAGDDWIHYFIGQDKFVFVTKLPGSNYRVIISDLGGANKSNLEETREAFQGYLSSFDDHATLDEPRWATKWRVWKRMATAYRKGNVFLAGDAAHCHSPSGGSGMNVGMQDAFNLGWKIAMVERGEAKPDLLDTYHTERTPVAQQLLEGTHAMHEIIMGHGKGLTDRIELTQAPGWHDAATYRVSGMSYNYRDQLVSFNDDRLAGPSAGDRIPDAELAPRIRLFDLVRNTRPTLLVAPATEAEVAEAEKLRDLIREQWPLVKPVLVRPQGSEESIEGDVHVDSYGQLKREWGDNAKGWAALLRPDNYIHARAGLDRGDLLVQAIDAMLVRCA
What is called stoichiometry N is the number of molecules, sites or subunits per partner or assembly. For the molecule B1, the “stoichiometry N” value in series [8] was 2.
